{
  "source": "ChEMBL document CHEMBL4765454",
  "about": "“Betulinic acid derived amides are highly cytotoxic, apoptotic and selective” (Eur J Med Chem, 2020)",
  "key": {"A-375 [1]": {"system": "A-375", "experiment": "Cytotoxicity against human A-375 cells assessed as reduction in cell viability incubated for 72 hrs by SRB assay", "assay_type": "functional, cell-based", "conditions": "Homo sapiens, A-375, 72 h; read-out: EC50"}, "HT-29": {"system": "HT-29", "experiment": "Cytotoxicity against human HT-29 cells assessed as reduction in cell viability incubated for 72 hrs by SRB assay", "assay_type": "functional, cell-based", "conditions": "Homo sapiens, HT-29, 72 h; read-out: EC50"}, "MCF7": {"system": "MCF7", "experiment": "Cytotoxicity against human MCF7 cells assessed as reduction in cell viability incubated for 72 hrs by SRB assay", "assay_type": "functional, cell-based", "conditions": "Homo sapiens, MCF7, 72 h; read-out: EC50"}, "A2780": {"system": "A2780", "experiment": "Cytotoxicity against human A2780 cells assessed as reduction in cell viability incubated for 72 hrs by SRB assay", "assay_type": "functional, cell-based", "conditions": "Homo sapiens, A2780, 72 h; read-out: EC50"}, "FaDu": {"system": "FaDu", "experiment": "Cytotoxicity against human FaDu cells assessed as reduction in cell viability incubated for 72 hrs by SRB assay", "assay_type": "functional, cell-based", "conditions": "Homo sapiens, FaDu, 72 h; read-out: EC50"}, "NIH3T3": {"system": "NIH3T3", "experiment": "Cytotoxicity against mouse NIH3T3 cells assessed as reduction in cell viability incubated for 72 hrs by SRB assay", "assay_type": "cell-based", "conditions": "Mus musculus, NIH3T3, 72 h; read-out: EC50"}, "[2]": {"experiment": "Selectivity ratio of EC50 for mouse NIH3T3 cells to EC50 for human HT-29 cells", "assay_type": "toxicity", "conditions": "NIH3T3 cells versus HT-29 cells, read-out: Ratio EC50"}, "[3]": {"experiment": "Selectivity ratio of EC50 for mouse NIH3T3 cells to EC50 for human MCF7 cells", "assay_type": "toxicity", "conditions": "NIH3T3 cells versus MCF7 cells, read-out: Ratio EC50"}, "[4]": {"experiment": "Selectivity ratio of EC50 for mouse NIH3T3 cells to EC50 for human A2780 cells", "assay_type": "toxicity", "conditions": "NIH3T3 cells versus A2780 cells, read-out: Ratio EC50"}, "[5]": {"experiment": "Selectivity ratio of EC50 for mouse NIH3T3 cells to EC50 for human FaDu cells"}, "A-375 [6]": {"system": "A-375", "experiment": "Induction of apoptosis in human A375 cells assessed as necrotic cells at 4.8 uM measured after 24 hrs by Annexin V-FITC/propidium iodide staining based flow cytometry (reference value: 0.331%)", "assay_type": "functional"}, "A-375 [7]": {"system": "A-375", "experiment": "Induction of apoptosis in human A375 cells assessed as late apoptotic cells at 4.8 uM measured after 24 hrs by Annexin V-FITC/propidium iodide staining based flow cytometry (reference value: 7.352%)", "assay_type": "functional"}, "A-375 [8]": {"system": "A-375", "experiment": "Induction of apoptosis in human A375 cells assessed as viable cells at 4.8 uM measured after 24 hrs by Annexin V-FITC/propidium iodide staining based flow cytometry (reference value: 90.123%)", "assay_type": "functional", "conditions": "read-out: Activity"}, "A-375 [9]": {"system": "A-375", "experiment": "Induction of apoptosis in human A375 cells assessed as early apoptotic cells at 4.8 uM measured after 24 hrs by Annexin V-FITC/propidium iodide staining based flow cytometry (reference value: 2.194%)", "assay_type": "functional"}, "A-375 [10]": {"system": "A-375", "experiment": "Induction of apoptosis in human A375 cells assessed as necrotic cells at 4.8 uM measured after 48 hrs by Annexin V-FITC/propidium iodide staining based flow cytometry (reference value: 0.547%)", "assay_type": "functional"}, "A-375 [11]": {"system": "A-375", "experiment": "Induction of apoptosis in human A375 cells assessed as late apoptotic cells at 4.8 uM measured after 48 hrs by Annexin V-FITC/propidium iodide staining based flow cytometry (reference value: 5.108%)", "assay_type": "functional"}, "A-375 [12]": {"system": "A-375", "experiment": "Induction of apoptosis in human A375 cells assessed as viable cells at 4.8 uM measured after 48 hrs by Annexin V-FITC/propidium iodide staining based flow cytometry (reference value: 92.723%)", "assay_type": "functional", "conditions": "read-out: Activity"}, "A-375 [13]": {"system": "A-375", "experiment": "Induction of apoptosis in human A375 cells assessed as early apoptotic cells at 4.8 uM measured after 48 hrs by Annexin V-FITC/propidium iodide staining based flow cytometry (reference value: 1.622%)", "assay_type": "functional"}, "A-375 [14]": {"system": "A-375", "experiment": "Induction of apoptosis in human A375 cells at 4.8 uM measured after 24 hrs by microscopic analysis", "assay_type": "functional, cell-based", "procedure,_shortened": "(§1)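 A375 cells treated at 3.0, 4.8 or 6.2 µM and inspected by light microscopy after 24 h or 48 h. Cell number and morphology were scored for apoptotic features: shrinkage, strangulation and blebbing.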"}, "A-375 [15]": {"system": "A-375", "experiment": "Induction of apoptosis in human A375 cells assessed as cell shrinkage at 4.8 uM measured after 48 hrs by microscopic analysis", "assay_type": "functional, cell-based", "procedure,_shortened": "as §1"}, "A-375 [16]": {"system": "A-375", "experiment": "Induction of apoptosis in human A375 cells assessed as strangulation at 4.8 uM measured after 48 hrs by microscopic analysis", "assay_type": "functional, cell-based", "procedure,_shortened": "as §1"}, "A-375 [17]": {"system": "A-375", "experiment": "Induction of apoptosis in human A375 cells assessed as blebbing at 4.8 uM measured after 48 hrs by microscopic analysis", "assay_type": "functional, cell-based", "procedure,_shortened": "as §1"}, "A-375 [18]": {"system": "A-375", "experiment": "Cell cycle arrest in human A375 cells assessed as accumulation at subG1 phase measured after 24 hrs by propidium iodide staining based flow cytometry (reference value: 0.46%)", "assay_type": "functional"}, "A-375 [19]": {"system": "A-375", "experiment": "Cell cycle arrest in human A375 cells assessed as accumulation at G1 phase measured after 24 hrs by propidium iodide staining based flow cytometry (reference value: 44.59%)", "assay_type": "functional"}, "A-375 [20]": {"system": "A-375", "experiment": "Cell cycle arrest in human A375 cells assessed as accumulation at S phase measured after 24 hrs by propidium iodide staining based flow cytometry (reference value: 47.46%)", "assay_type": "functional"}, "A-375 [21]": {"system": "A-375", "experiment": "Cell cycle arrest in human A375 cells assessed as accumulation at G2/M phase measured after 24 hrs by propidium iodide staining based flow cytometry (reference value: 7.48%)", "assay_type": "functional"}, "A-375 [22]": {"system": "A-375", "experiment": "Cell cycle arrest in human A375 cells assessed as accumulation at subG1 phase measured after 48 hrs by propidium iodide staining based flow cytometry (reference value: 0.57%)", "assay_type": "functional"}, "A-375 [23]": {"system": "A-375", "experiment": "Cell cycle arrest in human A375 cells assessed as accumulation at G1 phase measured after 48 hrs by propidium iodide staining based flow cytometry (reference value: 57.3%)", "assay_type": "functional"}, "A-375 [24]": {"system": "A-375", "experiment": "Cell cycle arrest in human A375 cells assessed as accumulation at S phase measured after 48 hrs by propidium iodide staining based flow cytometry (reference value: 31.3%)", "assay_type": "functional"}, "A-375 [25]": {"system": "A-375", "experiment": "Cell cycle arrest in human A375 cells assessed as accumulation at G2/M phase measured after 48 hrs by propidium iodide staining based flow cytometry (reference value: 10.83%)", "assay_type": "functional"}, "[26]": {"experiment": "Selectivity ratio of EC50 for mouse NIH3T3 cells to EC50 for human A375 cells", "assay_type": "toxicity", "conditions": "NIH3T3 cells versus A375 cells, read-out: Ratio EC50"}},
  "note": "Calls of active or inactive are those of the source. No cut-off for these calls is given here.",
  "data": [
    {"smiles": "C=C(C)[C@@H]1CC[C@]2(C(=O)Nc3cccc4ncccc34)CC[C@]3(C)[C@H](CC[C@@H]4[C@@]5(C)C[C@H](OC(C)=O)[C@H](OC(C)=O)C(C)(C)[C@@H]5CC[C@]43C)[C@@H]12", "values": [
      {"measurement": "EC50", "setting": "A-375 [1]", "value": 2.9, "unit": "µM"},
      {"measurement": "EC50", "setting": "HT-29", "value": "> 30", "unit": "µM"},
      {"measurement": "EC50", "setting": "MCF7", "value": 6.26, "unit": "µM"},
      {"measurement": "EC50", "setting": "A2780", "value": 3.24, "unit": "µM"},
      {"measurement": "EC50", "setting": "FaDu", "value": 3.49, "unit": "µM"},
      {"measurement": "EC50", "setting": "NIH3T3", "value": "> 120", "unit": "µM"},
      {"measurement": "selectivity ratio", "setting": "[2]", "value": 4},
      {"measurement": "selectivity ratio", "setting": "[3]", "value": 19.2},
      {"measurement": "selectivity ratio", "setting": "[4]", "value": 37},
      {"measurement": "Ratio EC50", "setting": "[5]", "value": 34.4},
      {"measurement": "Activity", "setting": "A-375 [6]", "value": 0.749, "unit": "%"},
      {"measurement": "Activity", "setting": "A-375 [7]", "value": 10.295, "unit": "%"},
      {"measurement": "viability at 4.8 µM", "setting": "A-375 [8]", "value": 80.4, "unit": "%"},
      {"measurement": "Activity", "setting": "A-375 [9]", "value": 6.495, "unit": "%"},
      {"measurement": "Activity", "setting": "A-375 [10]", "value": 1.342, "unit": "%"},
      {"measurement": "Activity", "setting": "A-375 [11]", "value": 12.388, "unit": "%"},
      {"measurement": "viability at 4.8 µM", "setting": "A-375 [12]", "value": 67.4, "unit": "%"},
      {"measurement": "Activity", "setting": "A-375 [13]", "value": 18.861, "unit": "%"},
      {"measurement": "Activity", "setting": "A-375 [14]", "value": "Active"},
      {"measurement": "Activity", "setting": "A-375 [15]", "value": "Active"},
      {"measurement": "Activity", "setting": "A-375 [16]", "value": "Active"},
      {"measurement": "Activity", "setting": "A-375 [17]", "value": "Active"},
      {"measurement": "Activity", "setting": "A-375 [18]", "value": 3.53, "unit": "%"},
      {"measurement": "Activity", "setting": "A-375 [19]", "value": 37.51, "unit": "%"},
      {"measurement": "Activity", "setting": "A-375 [20]", "value": 58.53, "unit": "%"},
      {"measurement": "Activity", "setting": "A-375 [21]", "value": 0.43, "unit": "%"},
      {"measurement": "Activity", "setting": "A-375 [22]", "value": 11.49, "unit": "%"},
      {"measurement": "Activity", "setting": "A-375 [23]", "value": 31.39, "unit": "%"},
      {"measurement": "Activity", "setting": "A-375 [24]", "value": 57.06, "unit": "%"},
      {"measurement": "Activity", "setting": "A-375 [25]", "value": 0, "unit": "%"}
    ]},
    {"smiles": "C=C(C)[C@@H]1CC[C@]2(C(=O)O)CC[C@]3(C)[C@H](CC[C@@H]4[C@@]5(C)C[C@H](OC(C)=O)[C@H](OC(C)=O)C(C)(C)[C@@H]5CC[C@]43C)[C@@H]12", "values": [
      {"measurement": "EC50", "setting": "A-375 [1]", "value": 15.8, "unit": "µM"},
      {"measurement": "EC50", "setting": "HT-29", "value": 17.4, "unit": "µM"},
      {"measurement": "EC50", "setting": "MCF7", "value": 11.2, "unit": "µM"},
      {"measurement": "EC50", "setting": "A2780", "value": 8.68, "unit": "µM"},
      {"measurement": "EC50", "setting": "FaDu", "value": 13.5, "unit": "µM"},
      {"measurement": "EC50", "setting": "NIH3T3", "value": 14.1, "unit": "µM"},
      {"measurement": "selectivity ratio", "setting": "[26]", "value": 0.9},
      {"measurement": "selectivity ratio", "setting": "[2]", "value": 0.8},
      {"measurement": "selectivity ratio", "setting": "[3]", "value": 1.3},
      {"measurement": "selectivity ratio", "setting": "[4]", "value": 1.6},
      {"measurement": "Ratio EC50", "setting": "[5]", "value": 1}
    ]}
  ]
}
